Calls of active or inactive are those of the source. The calls are words filed in the database; no cut-off is given here.

The source of these data is ChEMBL document CHEMBL4411280, “Synthesis, structure activity relationship and in vitro anti-influenza virus activity of novel polyphenol-pentacyclic triterpene conjugates” (Eur J Med Chem, 2019).

Data set [1] is described as follows: Cytotoxicity against MDCK cells after 40 hrs by CellTiter-Glo assay. The data set is classed as cell-based, Canis lupus familiaris. The conditions noted are these: dog. The method in brief:
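MDCK cells grown overnight in medium with 1% FBS, then exposed to increasing compound concentrations for 40 h. Viability measured by CellTiter-Glo luminescence, and CC50 derived from it.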

The next data set deals with MDCK. As to the kind of experiment: Cytotoxicity against MDCK cells at 50 uM after 40 hrs by CellTiter-Glo assay. The data set is classed as cell-based, Canis lupus familiaris. The conditions noted are these: dog. The method, boiled down:
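Single-concentration toxicity screen at 50 μM final on MDCK cells for 40 h, read by CellTiter-Glo. 0.5% DMSO final as negative control. Triplicate experiments, standard deviations shown.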

The subject of data set [2] is Influenza A virus. As to the kind of experiment: Antiviral activity against Influenza A virus A/WSN/33/H1N1 infected in MDCK cells assessed as reduction in virus-induced cytopathic effect after 40 hrs by CellTiter-Glo assay. Format: functional, organism-based. The settings on record: A/WSN/33/H1N1, MDCK. The method in brief:
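MDCK cells seeded overnight, infected with influenza A/WSN/33 (H1N1) at MOI 0.1. Kept in DMEM with 1% FBS, test compound, TPCK-treated trypsin and 1% final DMSO for 40 h. Cell viability read by CellTiter-Glo luminescence. IC50 taken from dose-response.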

The subject of data set [3] is Influenza A virus. As to the kind of experiment: Antiviral activity against Influenza A virus A/WSN/33/H1N1 infected in MDCK cells assessed as reduction in virus-induced cytopathic effect at 50 uM after 40 hrs by CellTiter-Glo assay. The data set is classed as functional, organism-based. The method in brief: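 Single-concentration screen at 50 μM final. MDCK cells infected with A/WSN/33 (H1N1) at MOI 0.1 in DMEM/1% FBS with TPCK-trypsin for 40 h, viability by CellTiter-Glo. 0.5% DMSO final as negative control, oseltamivir as positive control. Triplicate experiments, standard deviations shown.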

For data set [4], the target named is Hemagglutinin (Influenza A virus) (UniProt B4URE7). As to the kind of experiment: Inhibition of Influenza A virus A/WSN/33/H1N1 HA-mediated hemagglutination of chicken RBC measured after 30 mins. The method, boiled down:
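Compound serially diluted 3-fold in saline and mixed with an equal volume of A/WSN/33 virus (2 HA units). Freshly prepared chicken RBCs (1% v/v in saline) added. Incubated 30 min at room temperature, then agglutination scored visually. PBS as negative control, anti-HA antibody tested in parallel.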

The target of data set [5] is Hemagglutinin (Influenza A virus (A/Puerto Rico/8/1934(H1N1)), UniProt P03452). Description: Binding affinity to recombinant Influenza A virus (A/California/04/2009 (H1N1)) hemagglutinin by SPR assay. The method, boiled down:
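HA immobilised on the sensor chip to about 16,000 RU. Compounds injected as analytes at various concentrations in PBS-P running buffer (10 mM phosphate, 2.7 mM KCl, 137 mM NaCl, 0.05% P20, […]), with 60 s contact and 60 s dissociation. KD determined.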

Hemagglutinin (Influenza A virus (A/Puerto Rico/8/1934(H1N1)), UniProt P03452), sequence (P03452 whole entry): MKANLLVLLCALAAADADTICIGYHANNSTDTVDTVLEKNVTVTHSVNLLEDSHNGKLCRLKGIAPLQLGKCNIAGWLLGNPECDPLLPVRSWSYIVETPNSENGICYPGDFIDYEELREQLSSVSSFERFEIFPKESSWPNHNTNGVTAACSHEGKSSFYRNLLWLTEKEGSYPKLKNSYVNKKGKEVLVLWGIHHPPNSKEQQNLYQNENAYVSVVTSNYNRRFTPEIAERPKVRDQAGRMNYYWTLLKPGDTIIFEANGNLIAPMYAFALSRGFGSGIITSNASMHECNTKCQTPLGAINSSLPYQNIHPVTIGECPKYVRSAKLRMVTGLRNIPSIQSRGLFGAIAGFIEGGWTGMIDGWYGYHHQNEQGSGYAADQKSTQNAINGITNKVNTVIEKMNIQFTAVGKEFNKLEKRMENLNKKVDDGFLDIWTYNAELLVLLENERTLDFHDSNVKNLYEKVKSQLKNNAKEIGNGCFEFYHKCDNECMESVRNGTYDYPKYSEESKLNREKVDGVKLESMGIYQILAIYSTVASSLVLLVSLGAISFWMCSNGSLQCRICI
Hemagglutinin (Influenza A virus), sequence (B4URE7 as listed by the source): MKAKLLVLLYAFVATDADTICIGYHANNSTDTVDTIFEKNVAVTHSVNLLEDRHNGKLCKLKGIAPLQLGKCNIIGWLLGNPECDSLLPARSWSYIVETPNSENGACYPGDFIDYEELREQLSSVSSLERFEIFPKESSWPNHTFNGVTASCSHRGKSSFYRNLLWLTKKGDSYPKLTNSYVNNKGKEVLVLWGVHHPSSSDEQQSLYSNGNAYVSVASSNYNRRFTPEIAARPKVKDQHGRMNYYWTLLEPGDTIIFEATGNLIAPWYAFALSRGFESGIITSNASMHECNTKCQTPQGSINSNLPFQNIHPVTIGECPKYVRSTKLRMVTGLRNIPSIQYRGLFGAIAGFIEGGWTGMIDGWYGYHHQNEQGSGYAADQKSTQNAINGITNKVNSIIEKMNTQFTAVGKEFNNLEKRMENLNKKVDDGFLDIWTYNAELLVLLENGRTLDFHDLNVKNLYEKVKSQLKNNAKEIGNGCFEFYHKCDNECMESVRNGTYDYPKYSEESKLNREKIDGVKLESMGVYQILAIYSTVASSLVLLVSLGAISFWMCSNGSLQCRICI

Regarding `C[C@H]1[C@H](C)CC[C@]2(C(=O)NCCNC(=O)c3cc(OCc4ccccc4)c(OCc4ccccc4)c(OCc4ccccc4)c3)CC[C@]3(C)C(=CC[C@@H]4[C@@]5(C)CC[C@H](O)C(C)(C)[C@@H]5CC[C@]43C)[C@H]12`, the CC50 at 40 h in data set [1] is greater than 100 µM. Also, in the data set with MDCK, the Activity entry was “Non-Toxic”. For the same compound, the half-inhibitory concentration (IC50) in the data set with Influenza A virus [2] came to 32.9 µM. In addition, the result in the data set on Influenza A virus [3] was Active.

In the case of `C[C@H]1[C@H](C)CC[C@]2(C(=O)NCCNC(=O)c3ccccc3O)CC[C@]3(C)C(=CC[C@@H]4[C@@]5(C)CC[C@H](O)C(C)(C)[C@@H]5CC[C@]43C)[C@H]12`, the inhibition entry in data set [4] is “Dose-dependent effect”. For the same compound, the CC50 at 40 h in data set [1] is greater than 100 µM. In data set [5], the Kd amounted to 15.6 µM. Further, in the data set on MDCK, the Activity entry was “Non-Toxic”. For the same compound, the IC50 with Influenza A virus [2] was 5.8 µM. Also, in the data set on Influenza A virus [3], the outcome was Active.

In the case of `CC1(C)CC[C@]2(C(=O)NCCNC(=O)c3cc(OCc4ccccc4)c(OCc4ccccc4)c(OCc4ccccc4)c3)CC[C@]3(C)C(=CC[C@@H]4[C@@]5(C)CC[C@H](O)C(C)(C)[C@@H]5CC[C@]43C)[C@@H]2C1`, the Activity entry with MDCK was “Non-Toxic”. The result in the data set with Influenza A virus [3] was Active.

With `C=C(C)[C@@H]1CC[C@]2(C(=O)NCCNC(=O)c3cc(O)c(O)c(O)c3)CC[C@]3(C)[C@H](CC[C@@H]4[C@@]5(C)CC[C@H](O)C(C)(C)[C@@H]5CC[C@]43C)[C@@H]12`, the Activity result in the data set on MDCK is recorded as “Toxic”. Further, the outcome with Influenza A virus [3] was Active.

Turning to `C=C(C)[C@@H]1CC[C@]2(C(=O)NCCNC(=O)/C=C/c3ccc(O)cc3)CC[C@]3(C)[C@H](CC[C@@H]4[C@@]5(C)CC[C@H](O)C(C)(C)[C@@H]5CC[C@]43C)[C@@H]12`, the cytotoxic concentration (CC50) at 40 h in data set [1] is greater than 100 µM. In the data set with MDCK, the Activity entry is on record as “Non-Toxic”. Moreover, the IC50 in the data set with Influenza A virus [2] worked out at 15.7 µM. In addition, the outcome in the data set with Influenza A virus [3] was Active.

`CC1(C)CC[C@]2(C(=O)NCCNC(=O)c3ccccc3O)CC[C@]3(C)C(=CC[C@@H]4[C@@]5(C)CC[C@H](O)C(C)(C)[C@@H]5CC[C@]43C)[C@@H]2C1` displayed a CC50 at 40 h in data set [1] greater than 100 µM. In data set [5], the Kd came to 36 µM. Besides, the Activity result in the data set on MDCK was “Non-Toxic”. For the same compound, in the data set on Influenza A virus [2], the IC50 is 7.65 µM. Also, the result with Influenza A virus [3] was Active.

As to `CC1(C)CC[C@]2(C(=O)NCCNC(=O)c3cc(OCc4ccccc4)c(OCc4ccccc4)c(OCc4ccccc4)c3)[C@H](O)C[C@]3(C)C(=CC[C@@H]4[C@@]5(C)CC[C@H](O)C(C)(C)[C@@H]5CC[C@]43C)[C@@H]2C1`, in the data set on MDCK, the Activity entry is “Non-Toxic”. Further, the outcome in the data set on Influenza A virus [3] was Active.

For `CC1(C)CC[C@]2(C(=O)NCCNC(=O)c3ccccc3O)[C@H](O)C[C@]3(C)C(=CC[C@@H]4[C@@]5(C)CC[C@H](O)C(C)(C)[C@@H]5CC[C@]43C)[C@@H]2C1`, the CC50 at 40 h in data set [1] was greater than 100 µM. In addition, the Activity result in the data set on MDCK is “Non-Toxic”. In addition, the IC50 with Influenza A virus [2] is 5.84 µM. Further, the result in the data set with Influenza A virus [3] was Active.

As to `C[C@H]1[C@H](C)CC[C@]2(C(=O)NCCNC(=O)/C=C/c3ccc(O)cc3)CC[C@]3(C)C(=CC[C@@H]4[C@@]5(C)CC[C@H](O)C(C)(C)[C@@H]5CC[C@]43C)[C@H]12`, in the data set on MDCK, the Activity entry is reported as “Non-Toxic”.

Compound `CCOC(=O)C1=C[C@@H](OC(CC)CC)[C@H](NC(C)=O)[C@@H](N)C1` [OSELTAMIVIR] registered a CC50 at 40 h in data set [1] greater than 200 µM. Moreover, the IC50 in the data set with Influenza A virus [2] was found to be 16.5 µM.

As for `C[C@H]1[C@H](C)CC[C@]2(C(=O)O)CC[C@]3(C)C(=CC[C@@H]4[C@@]5(C)CC[C@H](O)C(C)(C)[C@@H]5CC[C@]43C)[C@H]12` [URSOLIC ACID], in data set [5], the Kd was 46.5 µM.

For `C[C@H]1[C@H](C)CC[C@]2(C(=O)NCCNC(=O)/C=C/c3ccccc3)CC[C@]3(C)C(=CC[C@@H]4[C@@]5(C)CC[C@H](O)C(C)(C)[C@@H]5CC[C@]43C)[C@H]12`, in data set [1], the CC50 at 40 h is greater than 100 µM. The Activity entry in the data set with MDCK is reported as “Non-Toxic”. Also, the IC50 in the data set with Influenza A virus [2] is 18.3 µM. In addition, in the data set with Influenza A virus [3], the outcome was Active.

Compound `C=C(C)[C@@H]1CC[C@]2(C(=O)NCCNC(=O)c3ccccc3O)CC[C@]3(C)[C@H](CC[C@@H]4[C@@]5(C)CC[C@H](O)C(C)(C)[C@@H]5CC[C@]43C)[C@@H]12` had a CC50 at 40 h in data set [1] greater than 100 µM. For the same compound, the Activity entry with MDCK is on record as “Non-Toxic”. Further, the IC50 with Influenza A virus [2] is 9.55 µM. Further, in the data set with Influenza A virus [3], the result was Active.
